Most compounds without a hit are left out; they make up all but 6.4% or so of the library.
PostGolgi ctrl: inhibits growth of the yeast control strain; efflux-deficient yeast background strain, growth absorbance A615, 16 h; inhibition, % at 10 µM; actives 5% (n = 98,000); AID 738
PLK1 PBD inh: blocks phosphopeptide binding to human Plk1 polo box domain. Plk1 PBD phosphopeptide binding, fluorescence polarization. inhibition, %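 (tested at about 20 µM)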. actives 0.13% (n = 97,000). AID 693; in the data active means inhibition above about 34%, passing the limit was not always enough
EphB4 antag: blocks human EphB4 binding to ephrin-B2. inhibition, % at 7 µM. EphB4 LBD / TNYL-RAW-Alexa532 peptide, fluorescence polarization. actives 0.15% (n = 97,000). P54760;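 active means inhibition above the screen-wide mean inhibition plus 3 SD, cut at about 15% in these data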;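 further: 0% = DMSO wells and 100% = excess unlabeled TNYL-RAW peptide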
PostGolgi yeast: growth inhibition of a yeast mutant, post-Golgi transport screen | actives 0.9% (n = 98,000) | post-Golgi transport phenotypic cell assay | inhibition, % at 10 µM;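 further: yeast cells grown in 1536-well plates; yeast grown about 18 h at 30C before absorbance read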
PLK1 inh: blocks human PLK1 kinase activity | P53350 | recombinant PLK1 kinase, TR-FRET peptide phosphorylation | inhibition, % at 10 µM | actives 0.53% (n = 97,000);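 active means inhibition of 50% or more in the single-concentration screen; inactive means inhibition below 50%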;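 further: 0% = DMSO max control and 100% = H-89 dihydrochloride min control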
HIV Rev-RRE inh: disrupts HIV-1 Rev binding to RRE RNA; inhibition, % at 8 µM; AID 704; Rev peptide-RRE RNA binding, FRET; actives 0.79% (n = 97,000);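 active means inhibition above the screen-wide mean plus 3 SD, cut at about 35% in these data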;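 further: 0% = median DMSO wells and 100% = median Neomycin B control wells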
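Assay system: Labelled RRE RNA duplex and labelled Rev peptide | Times: 5 min preincubation and 15 min binding, 25 °C | Detection: FRET, ex 480 nm, em 540 and 671 nm | Evaluation: % inhibition of FRET ratio versus controls | Benchmarks: DMSO wells as 0% and neomycin B wells as 100% inhibition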
* marks the source's active call; other numbers are inactive results; / = no result given; [ ] = another dose, or the depositor's remark. Unless noted, no stated cut-off is given here; in the data, active means inhibition above about 30%; inactive means the rest.

SMILES | PostGolgi ctrl | PLK1 PBD inh | EphB4 antag | PostGolgi yeast | PLK1 inh | HIV Rev-RRE inh
Cc1nc2ccc(S(=O)(=O)c3ccc4nc(C)[nH]c4c3)cc2[nH]1 | 3 | 0 | 2 | 7 | -9 | 6
Cc1ccc(-c2nc(CS(=O)CC(=O)NCCC(C)C)c(C)o2)cc1 (centres undefined) | -4 | 9 | 3 | 7 | 67* | 5
CCc1nc(SCC(=O)N2CCC(Cc3ccccc3)CC2)c2c(=O)n(C)c(=O)n(C)c2n1 | 40* | -13 | 1 | 19 | -9 | 8
Cc1cc(C)cc(N2C(=O)CC(N3CCOCC3)C2=O)c1 (centres undefined) | -2 | -4 | 2 | 6 | -4 | 4
Cc1ccc2[nH]c3c(c2c1)CN(C(=O)CN1CC(C)OC(C)C1)CC3 (centres undefined) | 12 | -12 | 1 | -13 | -13 | 61*
Cc1ccc(-n2c(C)cc(C3N=C(N)Nc4nc5ccccc5n43)c2C)c(C)c1 (centres undefined) | 46* | -9 | 1 | 1 | 7 | 2
COc1ccc(C2(NC(C)=O)CCN(C(=O)c3cccs3)CC2)cc1 | / | 8 | 0 | / | -12 | 1
CCN(CC)CC(=O)Nc1c(C)cc(C)cc1C | 1 | / | / | 1 | / | /
Nc1nc(-c2ccc(Br)s2)c(Br)s1 | 51* | -7 | 10 | -1 | 14 | 7
CCn1c(SCc2nc3ccccc3[nH]2)nnc1-c1cccnc1 | 10 | 11 | -2 | -5 | -8 | 7
COC(=O)c1cc(OC)c(OC)cc1NC(=O)CSc1ccccc1 | 43* | 25 | -1 | -1 | -2 | -4
O=C(CSCc1ccccc1)NNC(=S)Nc1cccc(Cl)c1Cl | 31* | -15 | 5 | -7 | -2 | 5
c1ccc(CC2CCN(c3nnnn3-c3ccccc3)CC2)cc1 | 32* | 15 | -3 | 4 | 0 | 0
CCn1nc(C(=O)OCC(=O)c2cc(C)n(Cc3cccs3)c2C)c2ccccc2c1=O | 42* | 23 | 7 | -25 | -15 | -1
CCC(C)(C)NC(=O)Cc1ccc(C)cc1 | 1 | 2 | 0 | -3 | -13 | -2
O=c1[nH]c2cc3c(cc2cc1C(c1nnnn1Cc1ccccc1)N1CCN2CCCC2C1)OCCO3 (centres undefined) | 6 | -17 | -5 | 3 | 2 | 16
CC(=O)c1ccc(NC(=O)c2cn(-c3ccccc3)nc2-c2ccncc2)cc1 | / | 6 | 2 | / | -5 | 4
COc1cccc(-c2[nH]nc3c2C(c2ccoc2)C(C#N)=C(N)O3)c1 (centres undefined) | 9 | 24 | 2 | 4 | -7 | 3
CCn1c(/C=C/N(C)c2ccccc2)[n+](CC)c2ccc(Cl)cc21 | 0 | 31 | 4 | 18 | -10 | 10
Cc1ccc(CNC(=O)CSc2nc(N3CCCCC3)nc(N3CCCCC3)n2)cc1 | 46* | 8 | 3 | -6 | -18 | 5
COc1cc([N+](=O)[O-])ccc1NC(=O)CCCOc1cccc(C)c1 | 17 | -12 | 8 | -11 | 1 | 17
COc1ccc2cc(CN(Cc3ccco3)Cc3nnnn3C3CCCCC3)c(=O)[nH]c2c1 | 9 | 6 | 1 | -5 | -4 | 6
Cc1sc2nc(CN(C(=O)NC3CCCCC3)C3CCCC3)[nH]c(=O)c2c1C | / | -21 | -2 | / | -13 | 5
CCOc1ccccc1OCCCOc1ccc([N+](=O)[O-])cc1Cl | 38* | 1 | -9 | 6 | -7 | 18
CCN(CC)C(=O)CN1C(=O)C2(OCC(C)(c3ccccc3)CO2)c2ccccc21 (centres undefined) | 31* | -6 | 7 | 12 | -13 | 8
SMILES | PostGolgi ctrl | PLK1 PBD inh | EphB4 antag | PostGolgi yeast | PLK1 inh | HIV Rev-RRE inh
CC(=O)N1CCCc2cc(S(=O)(=O)Nc3ccc4c(c3)OCO4)ccc21 | 33* | / | / | 2 | / | /
S=C(NCc1ccco1)Nc1ccc(Cl)c(Cl)c1 | 41* | -12 | -3 | 4 | -12 | -2
Oc1ccccc1NCC(O)Cn1ccc2ccccc21 (centres undefined) | 37* | -6 | -2 | 16 | 0 | 63*
Cc1occc1-c1nnc(SCC(=O)NC(=O)NC(C)C)n1N | -4 | 21 | 0 | -3 | -12 | 9
CCOc1ccccc1-c1nc(-c2cc3ccc(C)cc3[nH]c2=O)no1 | 31* | -17 | 3 | -8 | -3 | 7
O=C(c1ccc(CNc2c(NC3CCCCC3)c(=O)c2=O)cc1)N1CCc2ccccc21 | 1 | -11 | 0 | 2 | -6 | 13
CCOC(=O)C(C)Sc1nnc(Cc2cc(=O)[nH]c(=O)[nH]2)n1-c1cccc(OC)c1 (centres undefined) | 32* | -30 | 1 | 2 | -8 | 8
CCCCCCCCNc1ncnc2ccccc12 | 9 | -11 | -8 | 44* | -4 | 10
Cc1c(Br)cc(C(=O)NC2CCCCC2)c(C)c1C | 10 | -36 | 10 | -13 | -7 | 6
Fc1ccc(-c2cc3nc(-c4ccccc4)cc(N4CCN(CCN5CCOCC5)CC4)n3n2)cc1 | 19 | -26 | 2 | 5 | -10 | 10
COC(=O)C1=C(C)NC(C)=C(C(=O)OC)C1c1cn(-c2ccccc2)nc1-c1ccco1 | 69* | -11 | 1 | 25 | -14 | 3
Clc1ccc2[nH]c3c(c2c1)CCc1cn[nH]c1-3 | 57* | -33 | -1 | 74* | 4 | -2
N#CC1=C2SCC(O)(c3ccccc3)N2C(=O)CC1c1ccccc1 (centres undefined) | 1 | -14 | -6 | 41* | -3 | 5
CCOC(=O)C1=C(C)NC(C)=C(C(=O)OCC)C1C(=O)OCC(=O)N1CCc2ccccc2C1 | 0 | 4 | 14 | -2 | -6 | 4
Cc1cc(NCCN2CCOCC2)n2nc(C)c(-c3ccccc3)c2n1 | -5 | -9 | -4 | -1 | -13 | 7
CCC(C)NCCOCCOc1ccc(C)cc1Br (centres undefined) | 37* | -18 | -3 | -4 | -4 | -4
Cc1ccc2nsnc2c1S(=O)(=O)N1CCOCC1 | 0 | -18 | 0 | 20 | -6 | 1
O=C1OC(c2ccccc2)=C/C1=C/N1CCCCC1 | 31* | 8 | 0 | -1 | -5 | 0
CCC(c1nnnn1C1CCCCC1)N1CCN(C2CCCC2)CC1 (centres undefined) | 11 | -22 | -10 | -3 | 6 | -2
Cc1ccc(N=C2CCCN2Cc2ccccc2)c(C#N)c1 | / | 2 | -5 | / | 20 | 11
Cc1sc(NC(=O)CN2CCOCC2)c(C(=O)c2ccccc2)c1C | 7 | -65 | 3 | 35* | -4 | 8
O=S(=O)(c1ccc(Oc2ccc(Br)cc2)cc1)N1CCOCC1 | 63* | 0 | 6 | 16 | -6 | 8
COc1ccccc1OCc1ccc(C(=O)n2nc(C)c(Cl)c2C)o1 | 33* | -12 | -6 | -5 | -9 | 13
CCc1nnc(NC(=O)CSc2nc3cccnc3n2Cc2ccccc2)s1 | / | -12 | 0 | / | -5 | 5
CO/N=C(/CS(=O)Cc1ccccc1Cl)c1ccc(Cl)cc1Cl (centres undefined) | 30* | 19 | 3 | 0 | -8 | 12
CCc1ccc(/C=N/NC(=O)c2cc(-c3ccccc3OC)nc3ccccc23)s1 | 75* | -36 | -3 | 9 | -10 | -2

Bioassay records deposited in PubChem by several laboratories.
